Bioassay records as filed in PubChem BioAssay.
Rows were chosen to be rich in hits. Some 3.1% of all compounds tested hit in one or more screens of this group.
ABHD5-PLIN5 inh: inhibitors of human ABHD5-perilipin-5 interaction; Q00G26+Q8WTS1; 360,000 tested, 0.78% active; Split G. princeps luciferase complementation, luminescence, 4 h; inhibition, % at 4 µM;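 active means inhibition above the mean inhibition across every tested compound plus 3 SD, cut at about 22% in these data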;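 further: 0% = DMSO only wells and the 100% control is not disclosed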
UHRF1 MBD2 ctr: blocks human UHRF1 binding to methylated DNA. Q96T88. UHRF1 binding to methylated oligo, TR-FRET. inhibition, % at 4.4 µM. 370,000 tested, 0.75% active. AID 687016; in the data active means inhibition above about 21%;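 further: UHRF1 SRA domain binding a hemimethylated CpG hairpin DNA probe; 0% = median of test compound wells and 100% = reference inhibitor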
Target sequence (Q96T88 whole entry, looked up, the tested form may be a part): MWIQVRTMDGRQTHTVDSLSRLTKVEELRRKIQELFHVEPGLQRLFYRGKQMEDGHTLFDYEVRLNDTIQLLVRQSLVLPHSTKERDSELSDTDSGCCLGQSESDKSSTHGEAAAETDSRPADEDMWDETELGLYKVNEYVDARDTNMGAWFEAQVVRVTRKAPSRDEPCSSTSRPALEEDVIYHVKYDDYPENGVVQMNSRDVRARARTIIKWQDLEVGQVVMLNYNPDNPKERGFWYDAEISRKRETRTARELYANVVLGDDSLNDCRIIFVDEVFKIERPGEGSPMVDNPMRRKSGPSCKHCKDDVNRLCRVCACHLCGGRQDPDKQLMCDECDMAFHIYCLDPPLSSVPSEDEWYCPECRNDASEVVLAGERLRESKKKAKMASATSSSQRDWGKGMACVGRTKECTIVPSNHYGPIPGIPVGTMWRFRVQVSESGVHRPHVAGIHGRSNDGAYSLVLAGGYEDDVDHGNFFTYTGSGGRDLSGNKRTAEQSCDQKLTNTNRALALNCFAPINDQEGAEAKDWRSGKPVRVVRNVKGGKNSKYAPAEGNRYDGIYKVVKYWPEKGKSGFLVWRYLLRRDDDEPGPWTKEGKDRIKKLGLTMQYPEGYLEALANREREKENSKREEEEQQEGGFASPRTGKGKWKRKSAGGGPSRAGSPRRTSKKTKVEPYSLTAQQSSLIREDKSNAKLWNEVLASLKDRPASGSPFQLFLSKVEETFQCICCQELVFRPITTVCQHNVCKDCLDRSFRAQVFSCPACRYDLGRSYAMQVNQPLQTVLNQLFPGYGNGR
MBD2 DNA inh: inhibitors of human MBD2 binding to methylated oligonucleotide. 370,000 tested, 0.31% active. TR-FRET. inhibition, % at 4.4 µM. AID 686964; in the data active means inhibition above about 13%
LEDGF integ inh: blocks HIV-1 LEDGF/p75-dependent DNA integration. TR-FRET IN-LEDGF/p75 DNA integration, Eu/Cy5. inhibition, % at 3.7 µM. 370,000 tested, 0.64% active;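 active means inhibition above the screen-wide mean plus 3 SD, cut at about 13% in these data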;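 further: signal is the Cy5 over europium emission ratio at 671 and 618 nm; 0% = plate median of compound wells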
PRMT1 FP inh: blocks human protein arginine methyltransferase 1; Q99873; recombinant PRMT1, activity-based probe fluorescence polarization; inhibition, % at 2.79 µM; 370,000 tested, 1.3% active; AID 652257;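 active means inhibition above about 21% made by adding two undisclosed values, limit read from the data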
RBBP9 inhibitor: blocks human serine hydrolase RBBP9 | inhibition, % at 7.94 µM | recombinant RBBP9, FP-Rh probe fluorescence polarization | O75884 | 220,000 tested, 0.2% active;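 active means inhibition above the campaign mean of all tested compounds plus 3 SD, cut at about 14% in these data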;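 further: plate controls were DMSO wells with RBBP9 for no effect and wells lacking RBBP9 protein for full effect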
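Test system – recombinant human RBBP9 · Input – RBBP9 2.5 µM in dispensing solution, pre-mixing · Medium – Tris buffer pH 8.0, NaCl, Pluronic · Schedule – preincubation 30 min plus labeling 45 min at 25 °C · Measured by – fluorescence polarization · Measure – % inhibition · Controls – DMSO and no-protein wells · Replicates – one well per compound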
* = called active by the depositor; . = not tested or not shown.

SMILES | ABHD5-PLIN5 inh | UHRF1 MBD2 ctr | MBD2 DNA inh | LEDGF integ inh | PRMT1 FP inh | RBBP9 inhibitor
Cc1ccc(NC(=O)[C@H](NC(=O)[C@@H]2Cc3ccccc3CN2)c2ccccc2)c(C)c1 | -1 | -1 | 3 | -7 | 3 | .
C[C@@]12CCC=C[C@H]1[C@H](c1ccc3ccccc3c1)N(Cc1ccccc1)C2=O | -2 | 38* | -1 | -1 | 2 | .
O=C(C=Cc1ccc(O)c(O)c1)NCC(=O)NC(Cc1ccccc1)C(=O)O (configuration not stated) | . | 2 | 3 | -5 | 3 | .
CNc1nc(N)c([N+](=O)[O-])c(Nc2cccc(OC)c2)n1 | . | -2 | 3 | 1 | -2 | .
COC(=O)[C@@]12CCCCC3=C1N(CCC3)C(=O)[C@H]2CC(=O)NCc1ccc(C)o1 | . | 0 | 6 | 0 | -1 | .
CC(=O)C(Sc1nn(C)c(=S)s1)C(=O)Nc1ccccc1 (configuration not stated) | -16 | -2 | 3 | -5 | 24* | -8
COC(=O)C1CC(=O)N(c2ccc(OCc3ccccc3Cl)cc2)C1 (configuration not stated) | 8 | 24* | 1 | 1 | 2 | .
O=C(CSc1ccccn1)Nc1nonc1[N+](=O)[O-] | 6 | 6 | 10 | -2 | 29* | .
COc1ccc(OC)c(CN2C(=O)COc3ccccc3C2c2nnnn2C2CCCC2)c1 (configuration not stated) | . | -1 | -3 | 5 | 3 | .
COc1ccccc1NC(=O)OC1CC2CC1[C@H]1CCCCN1[C@H]2C (some centres not stated) | . | -1 | 3 | 0 | 4 | .
Cc1nc2sccn2c(=O)c1S(=O)(=O)NCCc1ccc(Cl)cc1 | -2 | 2 | 2 | -2 | 2 | .
O=C(c1cccc(F)c1)N1CCCC(c2nc(-c3cccs3)no2)C1 (configuration not stated) | . | -3 | -4 | 1 | 0 | .
O=C(O)c1ccc(N/N=C/C=C/c2ccccc2)cc1 | -4 | 21* | 2 | 0 | 3 | 3
COC(=O)COc1coc(CN2CCN(c3cccc(Cl)c3)CC2)cc1=O | -3 | 21* | 5 | 7 | -3 | .
CCSc1nnc(NC(=O)c2ccccc2C)s1 | -4 | 24* | 0 | 1 | 1 | -5
CCCc1nc2c(C)cc(Br)cn2c1Cc1ccc(C)cc1 | -10 | 22* | 7 | -4 | 5 | .
O=C(NCc1ccccc1)N1CCN(Cc2nc3ccccc3c(=O)[nH]2)CC1 | . | 1 | 3 | 0 | 0 | .
C[C@H]1COc2cc(Br)ccc2S(=O)(=O)N1Cc1cn(Cc2ccc(Br)cc2)nn1 | . | -1 | 3 | -3 | 1 | .
Cn1c(=O)c([N+](=O)[O-])c(Cl)c2ccccc21 | 34* | -2 | -1 | 0 | 18 | -3
Cc1ccc(Cl)cc1NC(=S)N(Cc1ccccc1)Cc1cccnc1 | 8 | 25* | 9 | -7 | 4 | 3
O=C(O)c1ccccc1NS(=O)(=O)c1ccc(NNC(=S)Nc2ccc(OC(F)F)cc2)c([N+](=O)[O-])c1 | -8 | -5 | -1 | 10 | 23* | -1
COC(=O)CC#C[C@H](C)[C@@H](NS(=O)(=O)c1ccc(C)cc1)C1CCCCC1 | . | -2 | 3 | -1 | -1 | .
CCC(C)Nc1nc(C)nc2c1nnn2Cc1ccccc1 (configuration not stated) | . | 1 | 3 | 3 | -2 | .
Cc1ccc2c(c1)Sc1ccccc1CC2=O | -8 | -1 | 0 | 0 | -2 | -4
CCC(=O)Nc1ccc2c(c1)C(=O)N(C)[C@@H]1CC[C@@H](CC(=O)NCc3ccc(OC)cc3)O[C@H]1CO2 | . | 4 | -1 | -2 | 5 | .
SMILES | ABHD5-PLIN5 inh | UHRF1 MBD2 ctr | MBD2 DNA inh | LEDGF integ inh | PRMT1 FP inh | RBBP9 inhibitor
CCCNC(=O)Cn1nc(C)n2c(cc3cc(F)ccc32)c1=O | 1 | -3 | -2 | 1 | -2 | .
CCOC(=O)N1CCN(S(=O)(=O)c2ccc(C(=O)Nc3nnc(CSC)o3)cc2)CC1 | -4 | 31* | 0 | 0 | 0 | -5
CCOC(=O)c1cnc[nH]c1=O | 22* | 2 | -1 | -7 | 3 | .
O=c1[nH]c2ccccc2c2oc(CCl)nc12 | -17 | -1 | 0 | -4 | 21* | 1
CCCCn1nnnc1C(CC)N1CCN(C/C=C/c2ccccc2)CC1 (configuration not stated) | 13 | 22* | 10 | 3 | 4 | .
COC(=O)c1ccsc1NS(C)(=O)=O | . | 3 | 11 | -8 | 6 | .
CCCC(=O)OC12CCCN(C1)/C(=C/c1cccc(N(C)C)c1)C2 (configuration not stated) | . | 0 | 0 | -1 | 2 | .
CCOC(=O)C1=CCN(S(=O)(=O)c2cccc(Cl)c2)C1c1cccc(Br)c1 (configuration not stated) | . | -2 | -2 | 0 | -1 | .
CCNC(=S)N/N=C(\C)c1cccc(C(F)(F)F)c1 | -6 | 36* | -6 | 5 | -5 | -5
COc1ccc(N2C(=O)CC(C3CCCO3)C2=O)cc1 (configuration not stated) | -2 | 0 | -1 | 3 | 0 | -1
COc1ccc(OCc2cc(C(=O)NC(C)Cn3cncn3)no2)c(Cl)c1 (configuration not stated) | 12 | 27* | 9 | 7 | -5 | .
Cc1ccccc1CNC(=O)CCn1nc(C)c2c(C)n(-c3ccccc3)nc2c1=O | -1 | 22* | 10 | 1 | -4 | .
CSCc1cc(C(=O)NC2CC2)c(N)s1 | -13 | -1 | -2 | -3 | 23* | .
CC(=O)Nc1ccc(C(=S)NCCCO)cc1 | -6 | 8 | 4 | -6 | 22* | -6
O=C(Cn1cnc2ccccc2c1=O)N1CCCCC1 | . | 1 | -2 | 5 | -8 | .
OCCCCNCc1cc(Br)ccc1OCc1ccccc1 | 3 | 29* | 10 | 0 | 0 | -2
N#CC1=C(N)Oc2cc(N)ccc2C1c1ccc(Cl)cc1 (configuration not stated) | -1 | -7 | -3 | 5 | 3 | .
COc1cccc(N2CC(=O)Nc3c(oc4nc(-c5ccccc5)cc(C)c34)C2=O)c1 | -3 | 45* | -2 | -5 | 6 | 8
O=C(C[C@@H]1C/C=C\CC[C@H](Cc2ccc(F)cc2)C(=O)OC[C@@H](Cc2ccccc2)NC1=O)NCCO | -3 | 21* | 8 | 1 | 5 | .
O=C(O)C1CCN(C(=O)c2cccc3ccccc23)CC1 | -4 | 30* | -5 | -1 | 0 | .
Nc1nc2ncc(C(=O)c3cc(F)ccc3O)cc2s1 | -5 | 22* | 7 | -3 | -3 | 1
O=C(NCCc1ccccc1Cl)[C@@H]1CCCN1C(=O)[C@H](Cc1cccnc1)NC(=O)N1CCOCC1 | . | 2 | -1 | -4 | 4 | .
C[C@H]1CN([C@@H](C)CO)C(=O)Cc2cc(NC(=O)CCN3CCOCC3)ccc2O[C@@H]1CN(C)Cc1ccc(Oc2ccccc2)cc1 | 4 | 13 | 2 | -3 | 3 | .
